Reference: ChEMBL document CHEMBL1949533, “Novel molecular combination deriving from natural aminoacids and polyphenols: Design, synthesis and free-radical scavenging activities” (Eur J Med Chem, 2012)

Experiments:
[1] = tested on: Radical scavenging activity; test: Antioxidant activity assessed as DPPH free radical scavenging activity by UV-Vis spectrophotometry; assay type: functional
Summary of the method: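 DPPH methanolic solution (1.5 mL) mixed with 0.750 mL compound solution at 1, 0.5, 0.25, 0.125 and 0.0625 mg/mL; absorbance decrease read at 517 nm and % remaining DPPH radical calculated. IC50 (concentration halving initial DPPH) derived by regression across concentrations, expressed as nmol/mL.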

[2] = Antioxidant activity assessed as trolox equivalents ratio of AAPH radical scavenging activity after 30 mins by ORAC-fluorescein assay; assay type: functional
Summary of the method: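 Compounds dissolved in PBS immediately before use, pH 7.4; fluorescein quenching initiated by AAPH, fluorescence (excitation 485 nm) read at 37 °C every 5 min up to 30 min. Net area under fluorescein decay curve (blank minus sample) converted to Trolox equivalents via 10–50 µM Trolox calibration; three replicates.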

Row | Compound | IC50 [1] [µM] | Ratio [2]
1 | COC(=O)[C@H](CS)NC(=O)/C=C/c1ccc(O)cc1 | 148 | 
2 | O=C(Cc1ccc(O)c(O)c1)N[C@@H](Cc1ccc(O)cc1)C(=O)NCCc1ccc(O)c(O)c1 | 32 | 3.82
3 | O=C(Cc1ccc(O)c(O)c1)N[C@@H](CS)C(=O)NCCc1ccc(O)c(O)c1 | 20 | 1.77
4 | COC(=O)[C@H](CS)NC(=O)/C=C/c1ccccc1O | 150 | 
5 | O=C(/C=C/c1ccc(O)c(O)c1)N[C@@H](CS)C(=O)NCCc1ccc(O)c(O)c1 | 26 | 0.855
6 | COC(=O)[C@H](CS)NC(=O)/C=C/c1cccc(O)c1 | 185 | 
7 | COC(=O)[C@H](CS)NC(=O)Cc1ccc(O)c(OC)c1 | 82 | 2.4
8 | COC(=O)[C@@H](N)CS.Cl | 123 | 0.3
9 | COC(=O)[C@H](Cc1ccc(O)cc1)NC(=O)Cc1ccc(O)c(O)c1 | 44 | 4.8
10 | CSCC[C@H](NC(=O)/C=C/c1ccc(O)c(O)c1)C(=O)NCCc1ccc(O)c(O)c1 | 23 | 3.38
11 | O=C(O)Cc1ccc(O)c(O)c1 [3,4-DIHYDROXYPHENYLACETIC ACID] | 26 | 4.2
12 | O=C(/C=C/c1ccc(O)c(O)c1)N[C@@H](Cc1ccc(O)cc1)C(=O)NCCc1ccc(O)c(O)c1 | 32 | 2.79
13 | COC(=O)[C@H](CCSC)NC(=O)Cc1ccc(O)c(O)c1 | 48 | 3.6
14 | COC(=O)[C@H](CS)NC(=O)/C=C/c1cc(OC)c(O)c(OC)c1 | 76 | 1.3
15 | COC(=O)[C@H](CS)NC(=O)c1cc(OC)c(O)c(OC)c1 | 143 | 
16 | CSCC[C@H](NC(=O)Cc1ccc(O)c(O)c1)C(=O)NCCc1ccc(O)c(O)c1 | 68 | 1.24
17 | COC(=O)[C@H](CS)NC(=O)/C=C/c1ccc(O)c(OC)c1 | 84 | 1.4
18 | COC(=O)[C@H](CCSC)NC(=O)/C=C/c1ccc(O)c(O)c1 | 25 | 2.3
19 | COC(=O)[C@H](CS)NC(=O)Cc1ccc(O)c(O)c1 | 29 | 3
20 | COC(=O)[C@H](CS)NC(=O)/C=C/c1ccc(O)c(O)c1 | 22 | 1.4
21 | O=C(O)/C=C/c1ccc(O)c(O)c1 [CAFFEIC ACID] | 41 | 2.7
22 | COC(=O)[C@@H](N)CCSC.Cl [METHIONINE METHYL ESTER HYDROCHLORIDE] | > 1250 | 0.8
23 | COC(=O)[C@H](Cc1ccc(O)cc1)NC(=O)/C=C/c1ccc(O)c(O)c1 | 30 | 3.4
24 | COC(=O)[C@@H](N)Cc1ccc(O)cc1.Cl | > 1280 | 3.9
25 | Cc1c(C)c2c(c(C)c1O)CCC(C)(C(=O)O)O2 (racemic) [TROLOX] | 55 | 
